ChEMBL document CHEMBL3108729, “Design, synthesis and anticonvulsant evaluation of N-(benzo[d]thiazol-2-ylcarbamoyl)-2-methyl-4-oxoquinazoline-3(4H)-carbothioamide derivatives: a hybrid pharmacophore approach” (Eur J Med Chem, 2013)

Legend:
Rattus norvegicus [1] = assay: Hepatotoxicity in albino rat assessed as change in SGPT level at 30 mg/kg, po for 14 days (reference value: 46.1+/-5.25 units/ml); type: toxicity, organism-based; parameters: dose 30 mg/kg, route oral; conditions: in vivo, 336 h
Rattus norvegicus [2] = assay: Anticonvulsant activity in Wistar rat assessed as inhibition of GABA-induced seizures measuring minimum GABA level per 100 mg whole brain required for 50 % inhibition at 30 mg/kg, po for 7 days (reference value: 51.5 +/- 2.60 ug/100 mg brain); type: functional
Method in brief: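 Adult Wistar rats in groups of six were dosed orally at 30 mg/kg for 7 days. Whole-brain GABA was then measured enzymatically in ethanol extracts as µg/100 mg tissue. Values are mean ± SEM of six rats versus control (Student's t test).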

Rattus norvegicus [3] = assay: Hepatotoxicity in albino rat assessed as change in SGOT level at 30 mg/kg, po for 14 days (reference value: 74.2+/-5.95 units/ml); type: toxicity, organism-based; parameters: dose 30 mg/kg, route oral; conditions: in vivo, 336 h
Mus musculus [4] = assay: Anticonvulsant activity in ip dosed albino mouse assessed as protection against AMPA-induced tonic phase of seizures after 30 mins; type: functional; conditions: 0.5 h
Method in brief: (§1)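 Mice were dosed i.p. over 10–100 µmol/kg. After 30 min, AMPA was injected i.c.v. into a lateral ventricle under ether anaesthesia, at 9.7 nmol for clonus or 11.7 nmol for forelimb tonic extension. Mice were observed singly for 30 min. ED50 values with 95% confidence limits were derived from dose–response data.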

Mus musculus [5] = assay: Neurotoxicity in ip dosed albino mouse after 0.5 hrs by rotorod test; type: toxicity, organism-based; conditions: in vivo
Method in brief: (§2)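 Swiss mice, four per dose, received 30, 100 or 300 mg/kg i.p. and were placed on a rotorod at 0.5 and 4 h. Neurotoxicity meant failure to keep balance for 1 min. The value reported is the minimum dose affecting half or more of the mice.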

Mus musculus [6] = assay: Anticonvulsant activity in ip dosed albino mouse assessed as protection against maximal electroshock-induced seizures after 0.5 hrs; type: functional; conditions: read-out: MED
[7] = Protective index, ratio of TD50 for neurotoxicity to ED50 for protection against pentylenetetrazole-induced seizure in albino rat after 0.5 hrs; type: toxicity, organism-based; conditions: in vivo, read-out: Ratio TD50/ED50
Method in brief: (§3)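 Rats received oral doses in groups of eight at the time of peak effect, with at least three points in the 10–90% range for seizure protection or minimal neurotoxicity. ED50, TD50 and 95% confidence intervals were computed by regression, and PI was calculated as TD50/ED50.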

Mus musculus [8] = assay: Neurotoxicity in albino mouse at 300 mg/kg, ip after 4 hrs by rotorod test; type: toxicity, organism-based; parameters: dose 300 mg/kg, route intraperitoneal; conditions: in vivo; method in brief: as §2
[9] = Neurotoxicity in po dosed albino rat after 0.5 hrs; type: toxicity, organism-based; conditions: in vivo
Rattus norvegicus [10] = assay: Anticonvulsant activity in Wistar rat assessed as inhibition of GABA-induced seizures measuring minimum GABA level per 100 mg whole brain required for 50 % inhibition at 100 mg/kg, ip as single dose measured after 2 hrs (reference value: 46.4 +/- 5.50 ug/100 mg brain); type: functional; conditions: route intraperitoneal
Rattus norvegicus [11] = assay: Anticonvulsant activity in po dosed albino rat assessed as protection against maximal electroshock-induced seizures after 0.5 hrs; type: functional
[12] = Protective index, ratio of TD50 for neurotoxicity to ED50 for protection against maximal electroshock-induced seizure in albino rat after 0.5 hrs; type: toxicity, organism-based; conditions: in vivo, read-out: Ratio TD50/ED50; method in brief: as §3
Mus musculus [13] = assay: Anticonvulsant activity in ip dosed albino mouse assessed as protection against maximal electroshock-induced seizures after 4 hrs; type: functional; conditions: read-out: MED
Mus musculus [14] = assay: Anticonvulsant activity in ip dosed albino mouse assessed as protection against AMPA-induced clonic phase of seizures after 30 mins; type: functional; conditions: 0.5 h; method in brief: as §1
Rattus norvegicus [15] = assay: Anticonvulsant activity in po dosed albino rat assessed as protection against pentylenetetrazole-induced seizure after 0.5 hrs; type: functional
Rattus norvegicus [16] = assay: Anticonvulsant activity in po dosed albino rat assessed as protection against pentylenetetrazole-induced seizure after 4 hrs; type: functional
[17] = Protective index, ratio of TD50 for neurotoxicity to ED50 for protection against pentylenetetrazole-induced seizure in albino rat after 4 hrs; type: toxicity, organism-based; conditions: in vivo, read-out: Ratio TD50/ED50; method in brief: as §3
Rattus norvegicus [18] = assay: Anticonvulsant activity in po dosed albino rat assessed as protection against maximal electroshock-induced seizures after 4 hrs; type: functional
Mus musculus [19] = assay: Anticonvulsant activity in ip dosed albino mouse assessed as protection against 6 Hz electroshock-induced seizures after 2 hrs; type: functional
[20] = Neurotoxicity in po dosed albino rat after 4 hrs; type: toxicity, organism-based; conditions: in vivo
Mus musculus [21] = assay: Neurotoxicity in ip dosed albino mouse after 4 hrs by rotorod test; type: toxicity, organism-based; conditions: in vivo; method in brief: as §2
[22] = Protective index, ratio of TD50 for neurotoxicity to ED50 for protection against maximal electroshock-induced seizure in albino rat after 4 hrs; type: toxicity, organism-based; conditions: in vivo, read-out: Ratio TD50/ED50; method in brief: as §3

Row | Structure (SMILES) | Activity (Rattus norvegicus [1]) [U/ml] | GABA level (Rattus norvegicus [2]) [µg/100 mg brain] | Activity (Rattus norvegicus [3]) [U/ml] | ED50 (Mus musculus [4]) [µmol/kg] | MTC (Mus musculus [5]) [mg/kg] | minimal effective dose (Mus musculus [6]) [mg/kg] | GABA level (Rattus norvegicus [10]) [µg/100 mg brain] | minimal effective dose (Mus musculus [13]) [mg/kg] | ED50 (Mus musculus [14]) [µmol/kg] | further results
1 | Cc1nc2ccccc2c(=O)n1C(=S)NC(=O)Nc1nc2ccc(OC(F)(F)F)cc2s1 | 44.7 | 68.2 | 72.4 | 28.5 | 300 | 30 | 75.5 | 30 | 37.9 | selectivity ratio at 0.5 h [7]: > 4.2; Activity (Mus musculus [8]): Non-toxic; TD50 at 0.5 h [9]: > 2150 µmol/kg; ED50 (Rattus norvegicus [11]): 82.5 µmol/kg; selectivity ratio at 0.5 h [12]: > 26; ED50 (Rattus norvegicus [15]): 510 µmol/kg
2 | Cc1nc2ccccc2c(=O)n1C(=S)NC(=O)Nc1nc2ccc(Cl)cc2s1 | 48.5 | 111 | 71.2 | 56.9 | 300 | 30 | 92.1 | 100 | 70.3 | ED50 (Rattus norvegicus [16]): 722 µmol/kg; selectivity ratio at 4 h [17]: > 3.4; ED50 (Rattus norvegicus [18]): 142 µmol/kg; ED50 (Mus musculus [19]): 1230 µmol/kg; TD50 at 4 h [20]: > 2500 µmol/kg; MTC (Mus musculus [21]): 300 mg/kg; selectivity ratio at 4 h [22]: > 17
